From publication PMC10099454 (ACS Omega, 2023)

Assays:
MCF-7 = experiment: MTT cytotoxicity assay; format: cell-based; details: Homo sapiens, MCF7, 48 h, read-out: IC50 MCF-7
In short: (§1)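 Human cancer (A549, MCF-7) and normal (MCF-10A, THLE2, WISH) lines cultured in RPMI-1640/DMEM with L-glutamine, 10% FBS and 1% penicillin-streptomycin at 37 °C, 5% CO2. […] MTT absorbance read at […]. IC50 taken from concentration-viability curves.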

A549 = experiment: MTT cytotoxicity assay; format: cell-based; details: Homo sapiens, A549, 48 h, read-out: IC50 A549
In short: as §1

Topoisomerase II = Topoisomerase II (Homo sapiens, UniProt P11388); experiment: Topo II inhibition assay; format: biochemical
Topoisomerase II, sequence (P11388 whole entry): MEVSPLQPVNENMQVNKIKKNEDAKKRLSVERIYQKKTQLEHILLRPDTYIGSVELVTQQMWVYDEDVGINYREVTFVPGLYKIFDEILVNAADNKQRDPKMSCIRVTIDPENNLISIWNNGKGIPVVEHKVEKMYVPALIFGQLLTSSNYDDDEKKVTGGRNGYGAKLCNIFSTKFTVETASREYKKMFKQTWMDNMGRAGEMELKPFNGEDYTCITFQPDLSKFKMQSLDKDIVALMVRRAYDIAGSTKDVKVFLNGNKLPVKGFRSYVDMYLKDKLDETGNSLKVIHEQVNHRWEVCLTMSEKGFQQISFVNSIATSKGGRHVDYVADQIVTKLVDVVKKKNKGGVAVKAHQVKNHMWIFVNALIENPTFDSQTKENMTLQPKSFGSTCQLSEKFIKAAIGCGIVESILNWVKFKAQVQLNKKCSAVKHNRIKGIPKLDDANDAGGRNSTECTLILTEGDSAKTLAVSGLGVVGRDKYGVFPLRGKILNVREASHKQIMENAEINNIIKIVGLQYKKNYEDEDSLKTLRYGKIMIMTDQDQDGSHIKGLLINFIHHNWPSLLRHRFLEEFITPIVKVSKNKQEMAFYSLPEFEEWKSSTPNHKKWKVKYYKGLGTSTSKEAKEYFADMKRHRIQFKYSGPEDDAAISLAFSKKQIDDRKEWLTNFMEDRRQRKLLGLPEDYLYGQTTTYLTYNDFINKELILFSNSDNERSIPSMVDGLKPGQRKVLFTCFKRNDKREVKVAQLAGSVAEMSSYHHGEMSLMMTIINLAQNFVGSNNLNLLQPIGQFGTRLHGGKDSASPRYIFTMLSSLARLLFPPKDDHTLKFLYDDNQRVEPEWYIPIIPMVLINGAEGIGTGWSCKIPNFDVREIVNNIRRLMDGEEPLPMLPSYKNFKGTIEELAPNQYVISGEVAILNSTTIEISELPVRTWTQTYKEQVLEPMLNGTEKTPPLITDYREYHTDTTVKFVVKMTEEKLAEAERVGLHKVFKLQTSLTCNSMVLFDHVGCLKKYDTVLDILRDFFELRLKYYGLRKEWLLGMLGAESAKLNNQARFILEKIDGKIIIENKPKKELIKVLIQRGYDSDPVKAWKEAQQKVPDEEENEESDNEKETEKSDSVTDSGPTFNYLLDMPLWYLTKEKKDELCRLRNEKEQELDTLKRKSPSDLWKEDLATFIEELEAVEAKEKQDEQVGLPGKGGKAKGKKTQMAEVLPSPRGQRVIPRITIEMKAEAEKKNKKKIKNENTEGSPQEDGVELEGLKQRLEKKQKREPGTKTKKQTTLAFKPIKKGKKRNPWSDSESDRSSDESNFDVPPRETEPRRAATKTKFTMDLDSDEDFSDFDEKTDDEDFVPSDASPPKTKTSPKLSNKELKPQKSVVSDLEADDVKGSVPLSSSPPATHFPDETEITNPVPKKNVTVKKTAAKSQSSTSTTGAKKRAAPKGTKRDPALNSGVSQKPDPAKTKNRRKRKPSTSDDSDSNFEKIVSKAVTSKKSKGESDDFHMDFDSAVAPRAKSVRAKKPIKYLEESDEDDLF

[1] = read-out: IC50 broad anticancer activity; cited from earlier work

IC50 (Topoisomerase II) [µM]	SMILES	IC50 (MCF-7) [µM]	IC50 (A549) [µM]	IC50 [1] [µM]
7.6 ± 0.24	CC(=O)OC[C@H]1O[C@@H](N2C(=O)/C(=C/c3ccccc3)SC2=S)[C@H](OC(C)=O)[C@@H](OC(C)=O)[C@@H]1OC(C)=O [Compound 11a, 5-((Z)-Benzylidene)-3-(2′,3′,4′,6′-tetra-O-acetyl-β-D-glucopyranosyl)-2-thioxo-4-thiazolidinone]	3.7 ± 0.13	9.8 ± 0.11	–
–	CCN1C(=O)C(=Cc2ccccc2)SC1=S [BTR-1, 5-Benzylidene-3-ethyl rhodanine]	–	–	< 10
